Results on 14 molecules are retold here after ChEMBL document CHEMBL1146009, “Synthesis and cytotoxic activity of polyamine analogues of camptothecin” (J Med Chem, 2006).

One data set has as its system NCI-H460. Put plainly: Inhibition of human H460 cell growth. In kind it is functional, cell-based. A digest of the protocol: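 H460 cells grown in RPMI-1640 with 10% FCS, seeded in duplicate in log phase. Drug from DMSO stock added 24 h after seeding for 1 h exposure. Cells counted 72 h later by Coulter counter. IC50 is the concentration giving 50% growth decrease versus untreated control; mean ± SD of at least three experiments.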

The subject of data set [1] is Mus musculus. Put plainly: Toxicity in nude athymic mouse at 1 mg/kg, iv. In kind it is organism-based. Details: dose 1 mg/kg, route intravenous. The settings on record: in vivo.
Data set [2] has as its system Mus musculus. Put plainly: Toxicity in nude athymic mouse at 4 mg/kg, iv. Format: organism-based. Details: dose 4 mg/kg, route intravenous. To be noted: in vivo.
Data set [3] deals with T1, DNA topoisomerase 1 (Homo sapiens) (UniProt P11387).
T1 sequence (whole entry): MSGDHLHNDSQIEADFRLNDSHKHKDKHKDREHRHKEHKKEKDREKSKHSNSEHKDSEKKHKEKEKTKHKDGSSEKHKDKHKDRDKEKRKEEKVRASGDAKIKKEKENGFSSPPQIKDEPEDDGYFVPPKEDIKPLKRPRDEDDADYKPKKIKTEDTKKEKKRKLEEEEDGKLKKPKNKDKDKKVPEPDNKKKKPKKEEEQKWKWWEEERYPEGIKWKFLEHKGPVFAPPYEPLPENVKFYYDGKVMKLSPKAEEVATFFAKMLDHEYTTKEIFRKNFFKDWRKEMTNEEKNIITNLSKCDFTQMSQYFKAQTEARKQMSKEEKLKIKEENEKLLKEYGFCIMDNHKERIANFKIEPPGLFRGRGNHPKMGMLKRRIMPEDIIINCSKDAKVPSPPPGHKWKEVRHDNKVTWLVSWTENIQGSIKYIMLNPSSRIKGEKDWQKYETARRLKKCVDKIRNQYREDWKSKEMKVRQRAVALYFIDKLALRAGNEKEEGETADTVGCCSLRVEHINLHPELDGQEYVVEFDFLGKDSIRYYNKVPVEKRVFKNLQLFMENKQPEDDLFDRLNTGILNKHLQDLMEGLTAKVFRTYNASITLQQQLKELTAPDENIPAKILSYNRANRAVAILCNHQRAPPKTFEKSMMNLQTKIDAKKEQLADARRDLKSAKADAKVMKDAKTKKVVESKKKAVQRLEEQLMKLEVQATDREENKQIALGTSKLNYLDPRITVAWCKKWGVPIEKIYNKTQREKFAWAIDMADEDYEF
The experiment in a line: Activity against human Top1-mediated DNA cleavage after 10 mins. Format: functional. Put shortly:
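Purified full-length human recombinant top1 from GST-tagged yeast expression (640 ng per reaction), 3′-end-labelled 751-bp SV40 DNA fragment, pH 7.6 Tris buffer with 150 mM KCl, 5 mM MgCl2. 30 min at 37 °C, then 0.6 M NaCl added to reverse cleavage. Cleavage bands on denaturing gel quantified by phosphorimaging as cleaved/uncleaved radioactivity ratio, relative to 30 min level (100%).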

Data set [4] concerns MKN-28. The experiment in a line: Antitumor activity against human MKN28 cell line xenografted in nude athymic mouse at 5 mg/kg, po measured as tumor volume inhibition relative to control. Format: functional. A digest of the protocol:
(§1)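 MKN-28 human gastric carcinoma tumor fragments inoculated on both flanks of nude athymic mice at day 0. Oral dosing began when tumors were just palpable (day 3-4). Read-out was tumor volume inhibition (%) of treated over control animals, 20 days after the last treatment. Groups of 4 mice.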

The subject of data set [5] is MKN-28. The experiment in a line: Antitumor activity against human MKN28 cell line xenografted in nude athymic mouse at 9 mg/kg, po measured as tumor volume inhibition relative to control. In kind it is functional. Put shortly: as §1
The test system of data set [6] is MKN-28. The experiment in a line: Antitumor activity against human MKN28 cell line xenografted in nude athymic mouse at 15 mg/kg, po measured as tumor volume inhibition relative to control. Format: functional. A digest of the protocol:
as §1

Data set [7] concerns MKN-28. The experiment in a line: Antitumor activity against human MKN28 cell line xenografted in nude athymic mouse at 5 mg/kg, po measured as log10 of cell kill to reach 1000 mm3 tumor volume. In kind it is functional.
For data set [8], the system named is MKN-28. Put plainly: Antitumor activity against human MKN28 cell line xenografted in nude athymic mouse at 9 mg/kg, po measured as log10 of cell kill to reach 1000 mm3 tumor volume. In kind it is functional.
For data set [9], the system named is MKN-28. Put plainly: Antitumor activity against human MKN28 cell line xenografted in nude athymic mouse at 15 mg/kg, po measured as log10 of cell kill to reach 1000 mm3 tumor volume. In kind it is functional.
In data set [10] the test system is MKN-28. The experiment in a line: Antitumor activity against human MKN28 cell line xenografted in nude athymic mouse at 5 mg/kg, po measured as body weight loss. In kind it is functional. Put shortly: (§2)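 Nude athymic mice bearing MKN-28 human gastric carcinoma xenografts, from tumor fragments inoculated on both flanks at day 0. Oral treatment started when tumors were just palpable (day 3-4). Body weight loss (%) and toxicity were recorded per dose group, with toxicity given as a count over 4 mice.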

In data set [11] the test system is MKN-28. The experiment in a line: Antitumor activity against human MKN28 cell line xenografted in nude athymic mouse at 9 mg/kg, po measured as body weight loss. Format: functional. A digest of the protocol: as §2
In data set [12] the test system is MKN-28. Put plainly: Antitumor activity against human MKN28 cell line xenografted in nude athymic mouse at 15 mg/kg, po measured as body weight loss. In kind it is functional. Put shortly:
as §2

Data set [13] deals with Mus musculus. The experiment in a line: Toxicity in nude athymic mouse at 5 mg/kg, po. Format: organism-based. Details: dose 5 mg/kg, route oral. To be noted: in vivo. A digest of the protocol:
as §2

For data set [14], the system named is Mus musculus. The experiment in a line: Toxicity in nude athymic mouse at 9 mg/kg, po. Format: organism-based. The settings on record: in vivo. Further details: dose 9 mg/kg, route oral. A digest of the protocol: as §2
Data set [15] concerns Mus musculus. Put plainly: Toxicity in nude athymic mouse at 15 mg/kg, po. In kind it is organism-based. Details: dose 15 mg/kg, route oral. The settings on record: in vivo. Put shortly:
as §2

Data set [16] relates to MKN-28. Put plainly: Antitumor activity against human MKN28 cell line xenografted in nude athymic mouse at 1 mg/kg, po measured as tumor volume inhibition relative to control. In kind it is functional. Put shortly: (§3)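 Tumour fragments implanted on both flanks of nude athymic mice at day 0. Dosing iv or po started when tumours were just palpable (day 3-4). Tumour volume inhibition (%) is treated over control, 20 days after last treatment.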

Data set [17] has as its system MKN-28. Put plainly: Antitumor activity against human MKN28 cell line xenografted in nude athymic mouse at 2 mg/kg, po measured as tumor volume inhibition relative to control. Format: functional. Put shortly:
as §3

Data set [18] deals with MKN-28. Put plainly: Antitumor activity against human MKN28 cell line xenografted in nude athymic mouse at 4 mg/kg, po measured as tumor volume inhibition relative to control. Format: functional. Put shortly:
as §3

Data set [19] concerns MKN-28. The experiment in a line: Antitumor activity against human MKN28 cell line xenografted in nude athymic mouse at 1 mg/kg, po measured as log10 of cell kill to reach 1000 mm3 tumor volume. Format: functional.
The subject of data set [20] is MKN-28. The experiment in a line: Antitumor activity against human MKN28 cell line xenografted in nude athymic mouse at 2 mg/kg, po measured as log10 of cell kill to reach 1000 mm3 tumor volume. Format: functional.
In data set [21] the test system is MKN-28. The experiment in a line: Antitumor activity against human MKN28 cell line xenografted in nude athymic mouse at 4 mg/kg, po measured as log10 of cell kill to reach 1000 mm3 tumor volume. Format: functional.
Data set [22] relates to MKN-28. Put plainly: Antitumor activity against human MKN28 cell line xenografted in nude athymic mouse at 1 mg/kg, po measured as body weight loss. In kind it is functional.
The test system of data set [23] is MKN-28. Put plainly: Antitumor activity against human MKN28 cell line xenografted in nude athymic mouse at 2 mg/kg, po measured as body weight loss. Format: functional.
In data set [24] the test system is MKN-28. The experiment in a line: Antitumor activity against human MKN28 cell line xenografted in nude athymic mouse at 4 mg/kg, po measured as body weight loss. Format: functional.
Data set [25] relates to Mus musculus. Put plainly: Toxicity in nude athymic mouse at 1 mg/kg, po. Format: organism-based. The settings on record: in vivo. Further details: dose 1 mg/kg, route oral.
Data set [26] relates to Mus musculus. Put plainly: Toxicity in nude athymic mouse at 2 mg/kg, po. Details: dose 2 mg/kg, route oral. The settings on record: in vivo. In kind it is organism-based.
In data set [27] the test system is Mus musculus. Put plainly: Toxicity in nude athymic mouse at 4 mg/kg, po. In kind it is organism-based. Further details: dose 4 mg/kg, route oral. The settings on record: in vivo.

In the data set on NCI-H460, `CC[C@@]1(O)C(=O)OCc2c1cc1n(c2=O)Cc2c-1nc1ccccc1c2CN(CCCN(CCCCN(CCCNC(=O)OC(C)(C)C)C(=O)OC(C)(C)C)C(=O)OC(C)(C)C)C(=O)OC(C)(C)C` displayed an IC50 of 3270 nM.

On to `CC[C@@]1(O)C(=O)OCc2c1cc1n(c2=O)Cc2c-1nc1ccccc1c2/C=N/CCCN(CCCCNC(=O)OC(C)(C)C)C(=O)OC(C)(C)C`, for which the midpoint of inhibition in the data set on NCI-H460, the IC50, lay at 15 nM. For the same molecule, the Activity result in the data set on Mus musculus [1] and with Mus musculus [2] was “Non-toxic” throughout.

Molecule `CC[C@@]1(O)C(=O)OCc2c1cc1n(c2=O)Cc2c-1nc1ccccc1c2CNCCCNCCCCNCCCN` yielded an IC50 in the data set with NCI-H460 of 1430 nM. For the same molecule, in data set [3], the Activity amounted to 60%.

`CC[C@@]1(O)C(=O)OCc2c1cc1n(c2=O)Cc2c-1nc1ccccc1c2/C=N\OCCNCCCCNCCCN`: the IC50 in the data set on NCI-H460 worked out at 1070 nM. Further, the Activity in [3] turned out to be 60%.

For `CC[C@@]1(O)C(=O)OCc2c1cc1n(c2=O)Cc2cc3c(CN(C)C)c(O)ccc3nc2-1` [TOPOTECAN], in the data set on MKN-28 [4], the inhibition in vivo at 5 mg/kg worked out at 80%. Further, in the data set with MKN-28 [5], testing at 9 mg/kg gave an inhibition in vivo of 91%. Testing at 15 mg/kg in the data set with MKN-28 [6] gave an inhibition in vivo of 98%. For the same molecule, the Activity is given as 1.3 in the data set with MKN-28 [7]; 1.7 in the data set on MKN-28 [8]; 2.1 in the data set on MKN-28 [9]; 0% with MKN-28 [10]; 0% in the data set with MKN-28 [11]; 8% with MKN-28 [12]. In addition, the Activity entry with Mus musculus [13], in the data set with Mus musculus [14] and in the data set with Mus musculus [15] was “Non-toxic” throughout.

`CC[C@@]1(O)C(=O)OCc2c1cc1n(c2=O)Cc2c-1nc1ccccc1c2/C=N\OCCCN` came in with an IC50 in the data set on NCI-H460 of 1770 nM.

Turning to `CC[C@@]1(O)C(=O)OCc2c1cc1n(c2=O)Cc2c-1nc1ccccc1c2/C=N\OCCNC(=O)OC(C)(C)C`, the IC50 in the data set with NCI-H460 is 84 nM.

Consider `CC[C@@]1(O)C(=O)OCc2c1cc1n(c2=O)Cc2c-1nc1ccccc1c2/C=N/CCCN(CCCCN(CCCNC(=O)OC(C)(C)C)C(=O)OC(C)(C)C)C(=O)OC(C)(C)C`, for which the IC50 in the data set on NCI-H460 was 29 nM. The molecule further displayed an inhibition in vivo at 1 mg/kg in the data set with MKN-28 [16] of 28%. Besides, the inhibition in vivo at 2 mg/kg with MKN-28 [17] was 62%. In the data set on MKN-28 [18], this molecule displayed an inhibition in vivo at 4 mg/kg of 72%. In addition, the Activity was determined as 0.1 in the data set on MKN-28 [19]; 0.5 in the data set on MKN-28 [20]; 1 in the data set on MKN-28 [21]; 5% in the data set with MKN-28 [22]; 1% in the data set with MKN-28 [23]; 7% with MKN-28 [24]. For the same molecule, the Activity result in the data set with Mus musculus [25], in the data set on Mus musculus [26] and with Mus musculus [27] was “Non-toxic” in each case.

With `CC[C@@]1(O)C(=O)OCc2c1cc1n(c2=O)Cc2c-1nc1ccccc1c2/C=N\OCCN(CCCCNC(=O)OC(C)(C)C)C(=O)OC(C)(C)C`, half-maximal inhibition with NCI-H460 (IC50) required 1150 nM.

For `CC[C@@]1(O)C(=O)OCc2c1cc1n(c2=O)Cc2c-1nc1ccccc1c2/C=N\OCCNCCCCN`, in the data set on NCI-H460, the IC50 was found to be 1160 nM. The same molecule registered an Activity in [3] of 60%.

On to `CC[C@@]1(O)C(=O)OCc2c1cc1n(c2=O)Cc2c-1nc1ccccc1c2/C=N\OCCCNC(=O)OC(C)(C)C`, for which the IC50 in the data set with NCI-H460 turned out to be 300 nM.

For `CCc1c2c(nc3ccc(O)cc13)-c1cc3c(c(=O)n1C2)COC(=O)[C@]3(O)CC` [7-ETHYL-10-HYDROXYCAMPTOTHECIN], the IC50 with NCI-H460 amounted to 80 nM.

In the case of `CC[C@@]1(O)C(=O)OCc2c1cc1n(c2=O)Cc2c-1nc1ccccc1c2CNCCCN(CCCCN(CCCNC(=O)OC(C)(C)C)C(=O)OC(C)(C)C)C(=O)OC(C)(C)C`, the IC50 in the data set with NCI-H460 is 1400 nM.

With `CC[C@@]1(O)C(=O)OCc2c1cc1n(c2=O)Cc2c-1nc1ccccc1c2/C=N\OCCN(CCCCN(CCCNC(=O)OC(C)(C)C)C(=O)OC(C)(C)C)C(=O)OC(C)(C)C`, the IC50 with NCI-H460 amounted to 1060 nM.
